Measured values as given in ChEMBL document CHEMBL4330171, “Characterization of the Biosynthetic Gene Cluster for the Antibiotic Armeniaspirols in Streptomyces armeniacus” (2019).
Values after ≈ are worked out from the molar mass of the structure shown. Active and inactive are the calls of the source. The rule behind the calls is not given here.

How the values were obtained:
Staphylococcus aureus [1] = assay: Antibacterial activity against Staphylococcus aureus Newman after 24 hrs by broth microdilution assay; assay type: functional
Procedure, shortened: (§1)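 Twofold serial dilutions in LB broth, inoculated to a final 1 × 10^5 to 3 × 10^5 CFU/mL. Incubation at 37 °C for 24 h. MIC read visually as the lowest concentration giving no turbidity.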

Staphylococcus aureus [2] = assay: Antibacterial activity against methicillin-resistant Staphylococcus aureus USA300 after 24 hrs by broth microdilution assay; assay type: functional; details: USA300, 24 h
Enterococcus faecium = assay: Antibacterial activity against Enterococcus faecium ATCC 19434 after 24 hrs by broth microdilution assay; assay type: functional; details: ATCC 19434, 24 h; procedure, shortened: as §1
Enterococcus faecalis = assay: Antibacterial activity against Enterococcus faecalis FA2-2 after 24 hrs by broth microdilution assay; assay type: functional; procedure, shortened: as §1
Bacillus subtilis = assay: Antibacterial activity against Bacillus subtilis 168 after 24 hrs by broth microdilution assay; assay type: functional; details: subsp. subtilis str. 168, 24 h; procedure, shortened: as §1
Escherichia coli = assay: Antibacterial activity against Escherichia coli MG1655 after 24 hrs by broth microdilution assay; assay type: functional, organism-based; details: K-12 substr. MG1655; procedure, shortened: as §1
Acinetobacter baumannii = assay: Antibacterial activity against Acinetobacter baumannii ATCC 19606 after 24 hrs by broth microdilution assay; assay type: functional, organism-based; details: ATCC 19606 = CIP 70.34 = JCM 6841; procedure, shortened: as §1
Pseudomonas aeruginosa = assay: Antibacterial activity against Pseudomonas aeruginosa PAO1 after 24 hrs by broth microdilution assay; assay type: functional, organism-based; procedure, shortened: as §1
Klebsiella pneumoniae = assay: Antibacterial activity against Klebsiella pneumoniae ATCC 35657 after 24 hrs by broth microdilution assay; assay type: functional, organism-based; procedure, shortened: as §1
Salmonella typhimurium = assay: Antibacterial activity against Salmonella typhimurium ATCC 14028 after 24 hrs by broth microdilution assay; assay type: functional, organism-based; details: Salmonella enterica subsp. enterica serovar Typhimurium; procedure, shortened: as §1
Shigella dysenteriae = assay: Antibacterial activity against Shigella dysenteriae ATCC 13313 after 24 hrs by broth microdilution assay; assay type: functional, organism-based

| Structure (SMILES) | MIC (Staphylococcus aureus [1]) [µg/mL] | MIC (Staphylococcus aureus [2]) [µg/mL] | MIC (Enterococcus faecium) [µg/mL] | MIC (Enterococcus faecalis) [µg/mL] | MIC (Bacillus subtilis) [µg/mL] | Activity (Escherichia coli) | Activity (Acinetobacter baumannii) | Activity (Pseudomonas aeruginosa) | Activity (Klebsiella pneumoniae) | Activity (Salmonella typhimurium) | Activity (Shigella dysenteriae) |
| --- | --- | --- | --- | --- | --- | --- | --- | --- | --- | --- | --- |
| CC(C)CCCc1c(O)ccc2c1O[C@@]1(C=C(Cl)C(=O)N1)C2=O | > 32 | > 32 | > 32 | > 32 | > 32 | inactive | inactive | inactive | inactive | inactive | inactive |
| CC[C@H](C)CCCc1c(O)ccc(C(=O)c2cc(Cl)c(Cl)[nH]2)c1O | 1 (≈ 2.7 µM) | 2 (≈ 5.4 µM) | 2 (≈ 5.4 µM) | 8 (≈ 21.6 µM) | 0.5 (≈ 1.35 µM) | inactive | inactive | inactive | inactive | inactive | inactive |
| CC(C)CCCc1c(O)ccc(C(=O)c2cc(Cl)c(Cl)[nH]2)c1O | 1 (≈ 2.81 µM) | 1 (≈ 2.81 µM) | 2 (≈ 5.61 µM) | 8 (≈ 22.5 µM) | 0.5 (≈ 1.4 µM) | inactive | inactive | inactive | inactive | inactive | inactive |
| CC[C@H](C)CCCc1c(O)ccc2c1O[C@]1(NC(=O)C(Cl)=C1Cl)C2=O | 8 (≈ 20.8 µM) | 8 (≈ 20.8 µM) | 32 (≈ 83.3 µM) | 32 (≈ 83.3 µM) | 8 (≈ 20.8 µM) | inactive | inactive | inactive | inactive | inactive | inactive |
| CCCCCCc1c(O)ccc2c1O[C@@]1(C=C(Cl)C(=O)N1C)C2=O | 4 (≈ 11.4 µM) | 8 (≈ 22.9 µM) | > 32 | > 32 | 8 (≈ 22.9 µM) | inactive | inactive | inactive | inactive | inactive | inactive |
| CC(C)CCCc1c(O)ccc2c1O[C@]1(C2=O)C(Cl)=C(Cl)C(=O)N1C [ARMENIASPIROLE B] | 0.5 (≈ 1.3 µM) | 2 (≈ 5.2 µM) | > 32 | 32 (≈ 83.3 µM) | 4 (≈ 10.4 µM) | inactive | inactive | inactive | inactive | inactive | inactive |
| CC(C)CCCc1c(O)ccc2c1O[C@@]1(C=C(Cl)C(=O)N1C)C2=O | 4 (≈ 11.4 µM) | 16 (≈ 45.7 µM) | > 32 | > 32 | 16 (≈ 45.7 µM) | inactive | inactive | inactive | inactive | inactive | inactive |
| CC(C)CCCc1c(O)ccc2c1O[C@]1(NC(=O)C(Cl)=C1Cl)C2=O | 8 (≈ 21.6 µM) | 16 (≈ 43.2 µM) | > 32 | > 32 | 16 (≈ 43.2 µM) | inactive | inactive | inactive | inactive | inactive | inactive |
| CCCCCCc1c(O)ccc2c1O[C@]1(NC(=O)C(Cl)=C1Cl)C2=O | 8 (≈ 21.6 µM) | 16 (≈ 43.2 µM) | 32 (≈ 86.4 µM) | > 32 | 8 (≈ 21.6 µM) | inactive | inactive | inactive | inactive | inactive | inactive |
| CCCCCCc1c(O)ccc2c1O[C@]1(C2=O)C(Cl)=C(Cl)C(=O)N1C [ARMENIASPIROLE A] | 0.5 (≈ 1.3 µM) | 0.5 (≈ 1.3 µM) | > 32 | 16 (≈ 41.6 µM) | 2 (≈ 5.2 µM) | inactive | inactive | inactive | inactive | inactive | inactive |
| CCCCCCc1c(O)ccc(C(=O)c2cc(Cl)c(Cl)[nH]2)c1O | 1 (≈ 2.81 µM) | 1 (≈ 2.81 µM) | 2 (≈ 5.61 µM) | 2 (≈ 5.61 µM) | 0.5 (≈ 1.4 µM) | inactive | inactive | inactive | inactive | inactive | inactive |
| CN[C@H](CC(C)C)C(=O)N[C@H]1C(=O)N[C@@H](CC(N)=O)C(=O)N[C@H]2C(=O)N[C@H]3C(=O)N[C@H](C(=O)N[C@H](C(=O)O)c4cc(O)cc(O)c4-c4cc3ccc4O)[C@H](O)c3ccc(c(Cl)c3)Oc3cc2cc(c3O[C@@H]2O[C@H](CO)[C@@H](O)[C@H](O)[C@H]2O[C@H]2C[C@](C)(N)[C@H](O)[C@H](C)O2)Oc2ccc(cc2Cl)[C@H]1O [VANCOMYCIN] | – | – | – | 2 (≈ 1.38 µM) | 0.25 (≈ 0.173 µM) | – | – | – | – | – | – |
| CC[C@H](C)CCCc1c(O)ccc2c1O[C@]1(C2=O)C(Cl)=C(Cl)C(=O)N1C [ARMENIASPIROLE C] | 0.5 (≈ 1.26 µM) | 0.5 (≈ 1.26 µM) | > 32 | > 32 | 2 (≈ 5.02 µM) | inactive | inactive | inactive | inactive | inactive | inactive |
| CC[C@H](C)CCCc1c(O)ccc2c1O[C@@]1(C=C(Cl)C(=O)N1)C2=O | > 32 | > 32 | > 32 | > 32 | 16 (≈ 45.7 µM) | inactive | inactive | inactive | inactive | inactive | inactive |
| CCCCCCc1c(O)ccc2c1O[C@@]1(C=C(Cl)C(=O)N1)C2=O | > 32 | > 32 | > 32 | > 32 | > 32 | inactive | inactive | inactive | inactive | inactive | inactive |
| CC[C@H](C)CCCc1c(O)ccc2c1O[C@@]1(C=C(Cl)C(=O)N1C)C2=O | 2 (≈ 5.5 µM) | 8 (≈ 22 µM) | > 32 | > 32 | 8 (≈ 22 µM) | inactive | inactive | inactive | inactive | inactive | inactive |
